Measured values: ChEMBL document CHEMBL1143958, “Synthesis of insecticidal fluorinated anthranilic diamides” (Bioorg Med Chem, 2008)

Experiments:
[1] = test system: Myzus persicae; assay: Insecticidal activity against Myzus persicae Sulzer in raddish plant by combined contact/systemic plant assay; set-up: unit not given here
[2] = test system: Myzus persicae; assay: as above; set-up: unit not given here; remark: listed apart in the source
[3] = test system: Myzus persicae; assay: Insecticidal activity against Myzus persicae Sulzer in raddish plant; type: functional, organism-based
Procedure, shortened: (§1)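 Combined contact/systemic (CON/SYS) plant assay. Test compound applied to give good foliar and soil coverage, so both contact and soil systemic exposure occur. Aphis gossypii on cotton plants; Myzus persicae on radish plants 12–15 days old, treated the same way. Run in triplicate, rates 3–5× apart where possible. Units dried 1 h, capped, held 6 days at 19–21 °C and 50–70% RH.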

[4] = test system: Aphis gossypii; assay: Insecticidal activity against Aphis gossypii glover in cotton/melon plant; type: functional, organism-based
Procedure, shortened: as §1

[5] = test system: Myzus persicae; assay: Insecticidal activity against Myzus persicae Sulzer in raddish plant assessed as mortality at 250 ppm by systemic plant assay; type: functional
Procedure, shortened: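 Systemic-only (SYS) plant assay on Myzus persicae. Formulated compound applied directly to the soil, avoiding any direct contact with the aphids. Percent mortality recorded at 250 ppm.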

[6] = test system: Aphis gossypii; assay: Insecticidal activity against Aphis gossypii glover in cotton/melon plant by combined contact/systemic plant assay; set-up: unit not given here
[7] = Lipophilicity, log P of the compound; type: physicochemical; settings: octanol/water
Procedure, shortened: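 Measured by reversed-phase HPLC on a C18 column at 40 °C, 1.0 mL/min. Gradient over 5 min from 99% 5 mM ammonium acetate pH 7 to 99% 5 mM ammonium acetate in acetonitrile. logP read from a calibration curve of retention times for compounds with known shake-flask octanol–water values.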

[8] = test system: Aphis gossypii; assay: Insecticidal activity against Aphis gossypii glover in cotton/melon plant by combined contact/systemic plant assay
[9] = test system: Myzus persicae; assay: Insecticidal activity against Myzus persicae Sulzer in raddish plant assessed as mortality at 50 ppm; type: functional
Procedure, shortened: as §1

[10] = test system: Myzus persicae; assay: Insecticidal activity against Myzus persicae Sulzer in raddish plant assessed as mortality at 250 ppm; type: functional
Procedure, shortened: as §1

[11] = test system: Aphis gossypii; assay: Insecticidal activity against Aphis gossypii glover in cotton plant assessed as mortality at 250 ppm; type: functional
Procedure, shortened: as §1

[12] = test system: Myzus persicae; assay: Insecticidal activity against Myzus persicae Sulzer in raddish plant assessed as mortality at 100 ppm; type: functional
Procedure, shortened: as §1

[13] = test system: Aphis gossypii; assay: Insecticidal activity against Aphis gossypii glover in cotton/melon plant assessed as mortality at 100 ppm; type: functional
Procedure, shortened: as §1

[14] = test system: Aphis gossypii; assay: Insecticidal activity against Aphis gossypii glover in cotton/melon plant assessed as mortality at 50 ppm; type: functional
Procedure, shortened: as §1

[15] = test system: Aphis gossypii; assay: Insecticidal activity against Aphis gossypii glover in cotton/melon plant assessed as mortality at 2 ppm; type: functional
Procedure, shortened: as §1

Structure (SMILES)	EC50 lower 95% confidence limit [1]	EC50 upper 95% confidence limit [2]	EC50 [3] [ppm]	EC50 [4] [ppm]	Activity [5] [%]	EC50 upper 95% confidence limit [6]	logP [7]	EC50 lower 95% confidence limit [8] [ppm]	Activity [9] [%]	Activity [10] [%]	Activity [11] [%]	Activity [12] [%]	Activity [13] [%]	Activity [14] [%]	Activity [15] [%]
CNC(=O)c1cc(Cl)cc(Cl)c1NC(=O)c1cc(F)nn1-c1ncccc1Cl	15.9	26.8	20.6	6.2	2	8.9	2.6	4.4	–	–	–	–	–	–	–
CNC(=O)c1cc(F)cc(Cl)c1NC(=O)c1cc(Br)nn1-c1ncccc1Cl	4	23.2	7.8	2.5	2	4.7	2.6	1.1	–	–	–	–	–	–	–
CNC(=O)c1cc(F)cc(F)c1NC(=O)c1cc(F)nn1-c1ncccc1Cl	–	–	< 250	< 250	–	–	–	–	80	100	70	–	–	–	–
CNC(=O)c1cc(Cl)cc(F)c1NC(=O)c1cc(Br)nn1-c1ncccc1Cl	–	–	> 300	5.5	–	9.5	2.9	3	–	–	–	–	–	–	–
CNC(=O)c1cc(Cl)cc(Cl)c1NC(=O)c1cc(C(F)(F)F)nn1-c1ncccc1Cl	2.7	4.6	3.4	2.1	74	3.5	–	1.4	–	–	–	–	–	–	–
CNC(=O)c1cc(Cl)cc(Cl)c1NC(=O)c1cc(C(F)(F)F)nn1-c1ncccc1F	1.5	7	3.4	9.1	58	16.3	–	5.8	–	–	–	–	–	–	–
CNC(=O)c1cc(Cl)cc(C)c1NC(=O)c1cc(Br)nn1-c1ncccc1F	8.7	15.2	11.3	3.7	29	6.4	–	2	–	–	–	–	–	–	–
CNC(=O)c1cc(F)cc(Cl)c1NC(=O)c1cc(F)nn1-c1ncccc1Cl	–	–	< 100	< 100	–	–	–	–	–	–	–	65	89	–	–
CNC(=O)c1cc(Cl)cc(C)c1NC(=O)c1cc(F)nn1-c1ncccc1Cl	–	–	> 300	> 100	–	–	–	–	–	–	–	–	–	–	–
O=[N+]([O-])/N=C1\NCCN1Cc1ccc(Cl)nc1 [IMIDACLOPRID]	–	–	0.3	0.4	–	–	–	–	–	–	–	–	–	–	–
CNC(=O)c1cc(Cl)cc(Cl)c1NC(=O)c1cc(Br)nn1-c1ncccc1Cl	1.4	3.2	2.1	1.6	22	2.4	3	0.9	–	–	–	–	–	–	–
CNC(=O)c1cc(F)cc(C)c1NC(=O)c1cc(Br)nn1-c1ncccc1Cl	–	–	> 300	11.3	<80	18.5	–	7.2	–	–	–	–	–	–	–
CNC(=O)c1cc(F)cc(Cl)c1NC(=O)c1cc(C(F)(F)F)nn1-c1ncccc1Cl	7.2	12.9	9.2	5.5	100	8.1	–	4	–	–	–	–	–	–	–
CNC(=O)c1cc(F)cc(F)c1NC(=O)c1cc(Br)nn1-c1ncccc1Cl	–	–	< 250	< 50	14	–	–	–	–	–	–	–	–	85	–
CNC(=O)c1cc(Cl)cc(Cl)c1NC(=O)c1cc(Br)nn1-c1ncccc1F	–	–	1.8	< 2	29	–	2.7	–	–	–	–	–	–	–	89
CNC(=O)c1cc(F)cc(C)c1NC(=O)c1cc(C(F)(F)F)nn1-c1ncccc1Cl	6.7	84.3	30.8	63.4	8	201	–	26	–	–	–	–	–	–	–
CNC(=O)c1cc(Cl)cc(C)c1NC(=O)c1cc(Br)nn1-c1ncccc1Cl [CHLORANTRANILIPROLE]	–	–	12.4	3.1	12	–	3	–	–	–	–	–	–	–	–
